Measurements published in ChEMBL document CHEMBL2396601, “Synthesis and antiprotozoal activity of dicationic m-terphenyl and 1,3-dipyridylbenzene derivatives” (J Med Chem, 2013).
Calls of active or inactive are those of the source. No cut-off for these calls is given here.

Experiments:
[1] = test system: Plasmodium falciparum; assay: Antiprotozoal activity against chloroquine-resistant Plasmodium falciparum K1 after 48 hrs by [3H]-hypoxanthine incorporation assay; type: functional, organism-based
[2] = Selectivity index, ratio of IC50 for rat L6 cells to IC50 for Leishmania amazonensis; type: toxicity, cell-based; settings: read-out: Ratio IC50
Method in brief: (§1)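 Selectivity index is IC50 against L6 rat myoblast cells divided by IC50 against the named parasite.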

[3] = Selectivity index, ratio of IC50 for rat L6 cells to IC50 for Plasmodium falciparum K1; type: toxicity, cell-based; settings: L6 cells, read-out: Ratio IC50; method in brief: as §1
[4] = test system: Leishmania amazonensis; assay: Antiprotozoal activity against intracellular amastigote form of Leishmania amazonensis infected in CD1 mouse macrophages after 72 hrs by […]; type: functional, organism-based
[5] = test system: Trypanosoma brucei rhodesiense; assay: Antiprotozoal activity against Trypanosoma brucei rhodesiense STIB900 after 72 hrs by Alamar Blue assay; type: functional, organism-based
Method in brief: (§2)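 Uses T. b. rhodesiense STIB900, T. cruzi Tulahuen C2C4 LacZ intracellular amastigotes, or L6 rat myoblasts depending on line.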

[6] = Selectivity index, ratio of IC50 for rat L6 cells to IC50 for Trypanosoma cruzi Tulahuen C2C4; type: toxicity, cell-based; settings: read-out: Ratio IC50; method in brief: as §1
[7] = Selectivity index, ratio of IC50 for rat L6 cells to IC50 for Trypanosoma brucei rhodesiense STIB900; type: toxicity, cell-based; settings: L6 cells, read-out: Ratio IC50; method in brief: as §1
[8] = test system: L6; assay: Cytotoxicity against rat L6 cells after 72 hrs by Alamar Blue assay; type: cell-based; settings: L6, 72 h; method in brief: as §2
[9] = test system: Trypanosoma cruzi; assay: Antiprotozoal activity against intracellular amastigote form of Trypanosoma cruzi Tulahuen C2C4 expressing LacZ infected in rat L6 cells after 48 hrs; type: functional, organism-based; settings: Tulahuen C2C4, L6, 48 h; method in brief: as §2
[10] = test system: Trypanosoma brucei rhodesiense; assay: Antiprotozoal activity against Trypanosoma brucei rhodesiense STIB900 infected in NMRI mouse assessed as host mean survival days at 5 mg/kg, ip qd for 4 days; type: functional; settings: route intraperitoneal
Method in brief: (§3)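 Acute-stage HAT mouse model infected with STIB900. Cure means survival to 60 days after infection with no parasitemia relapse. Mean survival days are counted from infection and use every mouse: relapsed mice, plus cured mice entered as >60 days.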

[11] = test system: Trypanosoma brucei rhodesiense; assay: Antiprotozoal activity against Trypanosoma brucei rhodesiense STIB900 infected in NMRI mouse assessed as reduction of parasitemia relapse at 5 mg/kg, ip qd for 4 days; type: functional, organism-based; parameters: dose 5 mg/kg
Method in brief: (§4)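 Mouse model of acute (early) stage HAT with T. b. rhodesiense STIB900, groups of 4 mice. Amidines dosed intraperitoneally, 4 daily doses of 5 mg/kg or single doses; prodrugs dosed orally, 4 daily doses of 25 mg/kg. Cure means survival to 60 days after infection with no parasitemia relapse. Mean survival days counts all mice, with cured mice scored as >60 days.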

[12] = test system: Trypanosoma brucei rhodesiense; assay: Antiprotozoal activity against Trypanosoma brucei rhodesiense STIB900 infected in NMRI mouse assessed as reduction of parasitemia relapse at 10 mg/kg, ip; type: functional, organism-based; parameters: dose 10 mg/kg; method in brief: as §4
[13] = test system: Trypanosoma brucei rhodesiense; assay: Antiprotozoal activity against Trypanosoma brucei rhodesiense STIB900 infected in NMRI mouse assessed as host mean survival days at 25 mg/kg, po qd for 4 days; type: functional; method in brief: as §3
[14] = test system: Mus musculus; assay: Toxicity in BALB/c mouse assessed as hyperactivity measured after first dose at 30 mg/kg, ip qd for 5 days; type: organism-based; parameters: dose 30 mg/kg, route intraperitoneal; settings: in vivo, 120 h
Method in brief: (§5)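 Tolerability check before efficacy testing in uninfected BALB/c mice, groups of two, given 30 mg/kg ip daily for five days. Watched for overt toxicity signs such as tremors and hyperactivity after each dose. Mice showing adverse effects were euthanized.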

[15] = test system: Mus musculus; assay: Toxicity in BALB/c mouse assessed as tremors measured after second dose at 30 mg/kg, ip qd for 5 days; type: organism-based; parameters: dose 30 mg/kg, route intraperitoneal; settings: in vivo, 120 h; method in brief: as §5
[16] = test system: Trypanosoma brucei rhodesiense; assay: Antiprotozoal activity against Trypanosoma brucei rhodesiense STIB900 infected in NMRI mouse assessed as host mean survival days at 10 mg/kg, ip; type: functional; settings: route intraperitoneal; method in brief: as §3
[17] = test system: Trypanosoma brucei rhodesiense; assay: Antiprotozoal activity against Trypanosoma brucei rhodesiense STIB900 infected in NMRI mouse assessed as reduction of parasitemia relapse at 25 mg/kg, po qd for 4 days; type: functional, organism-based; parameters: dose 25 mg/kg; method in brief: as §4
[18] = Trypanosoma brucei, STIB900, 72 h

| SMILES | IC50 ([1]; Plasmodium falciparum, K1) [nM] | selectivity ratio [2] | selectivity ratio [3] | IC50 [4] [nM] | IC50 [5, 18] [nM] | selectivity ratio [6] | selectivity ratio [7] | IC50 [8] [nM] | IC50 [9] [nM] | MSD [10] [days] | Activity [11] | Activity [12] | MSD [13] [days] | Activity [14] | Activity [15] | IC50 [1] [nM] | IC50 [5] [nM] | MSD [16] [days] | Activity [17] |
| --- | --- | --- | --- | --- | --- | --- | --- | --- | --- | --- | --- | --- | --- | --- | --- | --- | --- | --- | --- |
| N=C(Nc1ccc(-c2cc(Cl)cc(-c3cccc(NC(=N)c4ccccc4)c3)c2)cc1)c1ccccc1 | 39 | 2 | 58 | 1020 | 178 | 1 | 13 | 2270 | 2040 |  |  |  |  |  |  |  |  |  |  |
| Cl.Cl.N=C(N)c1cccc(-c2cccc(-c3cccc(C(=N)N)c3)c2)c1 | 38 |  | 3320 |  | 55 | 4 | 2270 | 125000 | 35000 | 18.5 | inactive |  |  |  |  |  |  |  |  |
| N=C(Nc1cccc(-c2cc(Cl)cc(-c3cccc(NC(=N)c4ccccc4)c3)c2)c1)c1ccccc1 | 71 | 2 | 58 | 2430 | 533 | 2 | 8 | 4100 | 2090 |  |  |  |  |  |  |  |  |  |  |
| N=C(N)c1ccc(-c2cccc(-c3ccc(C(=N)N)cn3)c2)nc1 |  |  |  |  |  |  |  |  |  |  | Active | Active |  |  |  |  |  |  |  |
| CO/N=C(\N)c1ccc(-c2cccc(-c3ccc(/C(N)=N\OC)cn3)c2)nc1.Cl | 3560 |  | > 42 |  | 26300 | > 1 | > 6 | > 150000 | 117000 |  |  |  | >53.75 |  |  |  |  |  |  |
| CO/N=C(/N)c1ccc(-c2cccc(-c3ccc(/C(N)=N\OC)cc3)c2)cc1.Cl.Cl | > 10000 |  | < 2 |  | 4440 | < 1 | 4 | 19200 | 92600 |  |  |  | >34.25 |  |  |  |  |  |  |
| Cl.Cl.N=C(Nc1ccc(-c2cccc(-c3cccc(NC(=N)c4ccccn4)c3)c2)cc1)c1ccccn1 | 208 | 22 | 13 | 123 | 1940 | 7 | 1 | 2720 | 388 |  |  |  |  | Toxic | Toxic |  |  |  |  |
| Cl.Cl.c1cc(-c2ccc(C3=NCCN3)cc2)cc(-c2ccc(C3=NCCN3)cc2)c1 | 73 |  | 35 |  | 68 | < 1 | 37 | 2550 | 18900 | 9.25 | inactive |  |  |  |  |  |  |  |  |
| Cl.Cl.Cl.N=C(N)c1ccc(-c2cc(Cl)cc(-c3ccc(C(=N)N)cc3)c2)cc1 | 39 |  | 561 |  | 31 | < 1 | 700 | 21900 | 65500 | 15.25 | inactive |  |  |  |  |  |  |  |  |
| CC(C)Oc1ccc(NC(=N)c2ccccn2)cc1-c1cc(Cl)cc(-c2ccccc2)c1 | 3080 | 2 | 1 | 1880 | 12300 | 1 | < 1 | 3770 | 2980 |  |  |  |  |  |  |  |  |  |  |
| Cl.Cl.N=C(N)c1ccc(-c2cccc(-c3cccc(C(=N)N)c3)c2)cc1 | 15 |  | 1950 |  | 52 | 1 | 544 | 28500 | 27100 | 34.75 | inactive |  |  |  |  |  |  |  |  |
| CN(C)CC(=O)O/N=C(\N)c1ccc(-c2cccc(-c3ccc(/C(N)=N\OC(=O)CN(C)C)cn3)c2)nc1 | 486 |  | 129 |  | 9840 | < 1 | 6 | 62900 | 72300 |  |  |  | >52 |  |  |  |  |  |  |
| CC(C)NC(=N)c1ccc(-c2cccc(-c3ccc(C(=N)NC(C)C)cc3)c2)cc1.Cl.Cl | 16 |  | 6580 |  | 47 | < 1 | 2160 | 102000 | > 150000 | 13.5 | inactive |  |  |  |  |  |  |  |  |
| Cl.Cl.N=C(N)c1ccc(-c2cc(N)cc(-c3ccc(C(=N)N)cc3)c2)cc1 | 136 |  | > 1100 |  | 4 | > 1 | > 39800 | > 150000 | 149000 | >35 | inactive |  |  |  |  |  |  |  |  |
| N=C(Nc1ccc(-c2cccc(-c3cccc(NC(=N)c4ccccc4)c3)c2)cc1)c1ccccc1 | 38 | 3 | 66 | 907 | 635 | 1 | 4 | 2520 | 2140 |  |  |  |  |  |  |  |  |  |  |
| Nc1nc(N)nc(Nc2ccc([As]3SCC(CO)S3)cc2)n1 (stereo not drawn) [MELARSOPROL] |  |  |  |  |  |  |  |  |  | >60 | Active |  |  |  |  |  |  |  |  |
| Cl.N=C(N)c1ccc(-c2cccc(-c3ccc(C(=N)N)cn3)c2)nc1 |  |  | > 3760 |  |  |  | > 8820 |  |  | >60 |  |  |  |  |  | 40 | 17 | >60 |  |
| C[C@@H]1[C@H](O)[C@@H](C)/C=C/C=C/C=C/C=C/C=C/C=C/C=C/[C@H](O[C@@H]2O[C@H](C)[C@@H](O)[C@H](N)[C@@H]2O)C[C@@H]2O[C@](O)(C[C@@H](O)C[C@@H](O)[C@H](O)CC[C@@H](O)C[C@@H](O)CC(=O)O[C@H]1C)C[C@H](O)[C@H]2C(=O)O [AMPHOTERICIN B] |  |  |  | 124 |  |  |  |  |  |  |  |  |  |  |  |  |  |  |  |
| CC(C)Oc1cc(NC(=N)c2ccccn2)ccc1-c1cc(Cl)cc(-c2ccccc2)c1 | > 10000 | 10 | < 1 | 933 | 32400 | 2 | < 1 | 9690 | 4180 |  |  |  |  |  |  |  |  |  |  |
| COc1cc(-c2cccc(C(=N)N)c2)cc(-c2cccc(C(=N)N)c2)c1.Cl.Cl | 28 |  | 4960 |  | 29 | 2 | 4700 | 137000 | 55900 | 10 | inactive |  |  |  |  |  |  |  |  |
| Cl.Cl.Cl.N=C(Nc1cccc(-c2cc(Cl)cc(-c3cccc(NC(=N)c4ccccn4)c3)c2)c1)c1ccccn1 | 6 | 26 | 450 | 95 | 19 | 47 | 133 | 2500 | 53 |  |  |  |  | Toxic | Toxic |  |  |  |  |
| CO/N=C(\N)c1cccc(-c2cccc(-c3cccc(/C(N)=N\OC)c3)c2)c1.Cl.Cl | 9310 |  | 2 |  | 11300 | < 1 | 2 | 20300 | 24100 |  |  |  | 17.25 |  |  |  |  |  | inactive |
| Cl.Cl.N/C(=N/O)c1ccc(-c2cccc(-c3ccc(/C(N)=N\O)cc3)c2)cc1 | > 10000 |  |  |  | 10900 |  | > 14 | > 150000 | > 150000 |  |  |  | >51.25 |  |  |  |  |  |  |
| Cl.Cl.N=C(N)c1ccc(-c2cc(-c3ccc(C(=N)N)cc3)cc([N+](=O)[O-])c2)cc1 | 18 |  | > 8380 |  | 20 | > 2 | > 7480 | > 150000 | 57200 | 20 | inactive |  |  |  |  |  |  |  |  |
| Cl.Cl.N/C(=N\O)c1cccc(-c2cccc(-c3cccc(/C(N)=N\O)c3)c2)c1 | 8230 |  | < 1 |  | 2550 | < 1 | 2 | 5600 | 11200 |  |  |  | 7.25 |  |  |  |  |  | inactive |
